Test results reported in ChEMBL document CHEMBL3526049 (Drug Metab Dispos, 2012).

What was measured:
Format in all cases: ADME, organism-based
[1] = Half life in BCRP knockout Sprague-Dawley rat at 20 mg/kg, po by LC-MS/MS analysis; parameters: dose 20 mg/kg, route oral; conditions: in vivo
In short: (§1)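 Male Sprague-Dawley knockout rats or wild-type rats matched for age and weight, with femoral artery and vein cannulas. Crossover design: sulfasalazine 5 mg/kg iv bolus (water, pH 9–10) on day 0, then 20 mg/kg oral gavage (0.5% carboxymethyl cellulose in PBS, pH 7.4) on day 3. Arterial plasma collected 0–24 h. Sulfasalazine and sulfapyridine measured by LC-MS/MS; noncompartmental parameters; mean ± S.D., n = 4 to 8.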

[2] = Oral bioavailability in BCRP knockout Sprague-Dawley rat at 20 mg/kg by LC-MS/MS analysis; conditions: in vivo; in short: as §1
[3] = AUC (infinity) in BCRP knockout Sprague-Dawley rat at 20 mg/kg, po by LC-MS/MS analysis; parameters: time infinity, dose 20 mg/kg, route oral; conditions: plasma
In short: (§2)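 Male Sprague-Dawley knockout or age/weight-matched wild-type rats with femoral artery and vein cannulas. Crossover design: day 0 i.v. bolus 5 mg/kg sulfasalazine in water at pH 9–10, then day 3 gavage 20 mg/kg in 0.5% carboxymethyl cellulose/PBS pH 7.4. Arterial plasma was sampled to 24 h. Sulfasalazine and sulfapyridine were measured by LC-MS/MS (1–5000 ng/ml). Parameters are noncompartmental; n = 4–8, mean ± S.D.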

[4] = AUC (infinity) in MRP2 knockout Sprague-Dawley rat at 20 mg/kg, po by LC-MS/MS analysis; parameters: time infinity, dose 20 mg/kg, route oral; conditions: plasma; in short: as §2
[5] = Cmax in wild-type Sprague-Dawley rat at 20 mg/kg, po by LC-MS/MS analysis; parameters: dose 20 mg/kg, route oral; conditions: in vivo; in short: as §2
[6] = Cmax in BCRP knockout Sprague-Dawley rat at 20 mg/kg, po by LC-MS/MS analysis; parameters: dose 20 mg/kg, route oral; conditions: in vivo; in short: as §2
[7] = Tmax in wild-type Sprague-Dawley rat at 20 mg/kg, po by LC-MS/MS analysis; parameters: dose 20 mg/kg, route oral; conditions: in vivo
In short: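 Male Sprague-Dawley rats (knockout or wild type, matched for age and weight) with femoral artery and vein cannulas, recovered ≥2 days. In an i.v./oral crossover with a 3-day washout, sulfasalazine was given by oral gavage at 20 mg/kg in 0.5% carboxymethyl cellulose/PBS pH 7.4. Arterial plasma was sampled 0–24 h and analysed by LC-MS/MS (1–5000 ng/ml). Noncompartmental analysis; n = 4 to 8.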

[8] = Half life in MDR1A knockout Sprague-Dawley rat at 20 mg/kg, po by LC-MS/MS analysis; parameters: dose 20 mg/kg, route oral; conditions: in vivo; in short: as §1
[9] = Oral bioavailability in MRP2 knockout Sprague-Dawley rat at 20 mg/kg by LC-MS/MS analysis; conditions: in vivo; in short: as §1
[10] = AUC (infinity) in MRP2-deficient Wistar rat at 5 mg/kg, iv by LC-MS/MS analysis; parameters: dose 5 mg/kg, route intravenous, time infinity; conditions: plasma
In short: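 Male Wistar wild-type or Mrp2-deficient TR⁻ rats with femoral artery and vein cannulas. Sulfasalazine was given as a 5 mg/kg i.v. bolus and as a 20 mg/kg oral dose. Arterial plasma was sampled to 24 h and analysed for parent and sulfapyridine by LC-MS/MS. Noncompartmental parameters; n = 3, mean ± S.D.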

[11] = Half life in MRP2-deficient Wistar rat at 5 mg/kg, iv by LC-MS/MS analysis; parameters: dose 5 mg/kg, route intravenous; conditions: in vivo
In short: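 Male Wistar wild-type rats and Mrp2-deficient TR⁻ rats with femoral artery and vein cannulas. Sulfasalazine given as an iv bolus (5 mg/kg, water at pH 9–10) and by oral gavage, each followed by arterial plasma sampling over 24 h. Sulfasalazine and sulfapyridine measured by LC-MS/MS; noncompartmental parameters; mean ± S.D., n = 3.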

[12] = Cmax in MRP2-deficient Wistar rat at 5 mg/kg, po by LC-MS/MS analysis; parameters: dose 5 mg/kg, route oral; conditions: in vivo
[13] = Tmax in wild-type Wistar rat at 5 mg/kg, po by LC-MS/MS analysis; parameters: dose 5 mg/kg, route oral; conditions: in vivo
[14] = Cmax in wild-type Wistar rat at 5 mg/kg, po by LC-MS/MS analysis; parameters: dose 5 mg/kg, route oral; conditions: in vivo
[15] = AUC (infinity) in wild-type Sprague-Dawley rat at 5 mg/kg, iv by LC-MS/MS analysis; parameters: time infinity, dose 5 mg/kg, route intravenous; conditions: plasma; in short: as §2
[16] = Clearance in MDR1A knockout Sprague-Dawley rat at 5 mg/kg, iv by LC-MS/MS analysis; parameters: dose 5 mg/kg, route intravenous; conditions: in vivo; in short: as §2
[17] = Volume of distribution at steady state in wild-type Sprague-Dawley rat at 5 mg/kg, iv by LC-MS/MS analysis; parameters: dose 5 mg/kg, route intravenous; conditions: in vivo, read-out: Vdss; in short: as §1
[18] = Volume of distribution at steady state in MDR1A knockout Sprague-Dawley rat at 5 mg/kg, iv by LC-MS/MS analysis; parameters: dose 5 mg/kg, route intravenous; conditions: in vivo, read-out: Vdss; in short: as §1

half-life [1]: 1.9 h
bioavailability [2]: 30%
AUC(0-inf) [3]: 13100 ng·h/mL
AUC(0-inf) [4]: 635 ng·h/mL
Cmax [5]: 185 ng/mL
Cmax [6]: 3870 ng/mL
Tmax [7]: 0.25 h
half-life [8]: 2.3 h
bioavailability [9]: 4%
AUC(0-inf) [10]: 7730 ng·h/mL
half-life [11]: 4 h
Cmax [12]: 144 ng/mL
Tmax [13]: 0.5 h
Cmax [14]: 490 ng/mL
AUC(0-inf) [15]: 8400 ng·h/mL
clearance [16]: 13.5 mL/min/kg
Vd [17]: 0.168 L/kg
Vd [18]: 0.285 L/kg
Structure (SMILES): O=C(O)c1cc(/N=N/c2ccc(S(=O)(=O)Nc3ccccn3)cc2)ccc1O [SULFASALAZINE]
